Measured values published in ChEMBL document CHEMBL1926586, “A new class of antimalarial dioxanes obtained through a simple two-step synthetic approach: rational design and structure-activity relationship studies” (J Med Chem, 2011).

Experiments:
Plasmodium falciparum [1] = experiment: Antimalarial activity against chloroquine-sensitive Plasmodium falciparum D10 infected in human type A-positive red blood cells assessed as parasite lactate dehydrogenase activity after 72 hrs by spectrophotometric analysis; assay type: functional, organism-based; conditions: D10, 72 h
Procedure, shortened: (§1)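 Parasites were cultured in human type A-positive red blood cells at 5% hematocrit. Medium was RPMI 1640 with 1% AlbuMax, 0.01% hypoxanthine, 20 mM Hepes and 2 mM glutamine. Cultures were held at 37 °C under 1% O2, 5% CO2, 94% N2. Compounds were dissolved in water or DMSO, then diluted in medium. Values are mean ± SD of three experiments in duplicate.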

Plasmodium falciparum [2] = experiment: Antimalarial activity against chloroquine-resistant Plasmodium falciparum W2 infected in human type A-positive red blood cells assessed as parasite lactate dehydrogenase activity after 72 hrs by spectrophotometric analysis; assay type: functional, organism-based; conditions: W2, 72 h; procedure, shortened: as §1
[3] = Therapeutic index, ratio of IC50 for human HMEC1 cells to IC50 for chloroquine-resistant Plasmodium falciparum W2; assay type: cell-based; conditions: read-out: Ratio IC50
[4] = Cytotoxicity against human HMEC1 cells after 72 hrs by MTT assay; assay type: cell-based; conditions: HMEC-1, 72 h

| Structure (SMILES) | IC50 (Plasmodium falciparum [1]) [µM] | IC50 (Plasmodium falciparum [2]) [µM] | selectivity ratio [3] | IC50 [4] [µM] |
| --- | --- | --- | --- | --- |
| CCCCC1(CCCC)C[C@H](C(=O)OC)[C@@](CCCC)(OC)OO1 (racemic) | 2.3 | 1.2 |  |  |
| CCCC[C@]1(C)C[C@H](C(=O)OC)[C@@](C)(OC)OO1 (mixture of isomers) | 17.7 | 8.4 |  |  |
| CCCC[C@]1(C)C[C@H](C(=O)OC)[C@](CCCC)(OC)OO1 (mixture of isomers) | 4.2 | 1.5 |  |  |
| CCCCC1(CCCC)C[C@H](C(=O)OC)[C@@](C)(OC)OO1 (mixture of isomers) | 2.6 | 0.8 | 90 | 98.3 |
| CCCCC1(CCCC)C[C@H](C(=O)OC)[C@](C)(OC)OO1 (mixture of isomers) | 7.4 | 2.5 |  |  |
| CCCC[C@@]1(C)C[C@H](C(=O)OC)[C@](C)(OC)OO1 (mixture of isomers) | 12.6 | 11.8 |  |  |
| CCCC[C@@]1(OC)OOC(C)(C)C[C@@H]1C(=O)OC (mixture of isomers) | 3.7 | 1.5 | 90 | > 384 |
| CCCC[C@]1(C)C[C@H](C(=O)OC)[C@](C)(OC)OO1 (mixture of isomers) | 8.5 | 4.9 |  |  |
| CCCC[C@]1(C)C[C@H](C(=O)OC)[C@@](CCCC)(OC)OO1 (mixture of isomers) | 12.3 | 5 |  |  |
| CC/C=C/[C@H](CC)C[C@@]1(C)C[C@@H](CC)[C@@H](CC(=O)OC)OO1 [PLAKORTIN] | 0.9 | 0.4 |  |  |
| CCCCC1(CCCC)C[C@H](C(=O)OC)[C@](CCCC)(OC)OO1 (mixture of isomers) | 2.9 | 1.2 | 90 | 108 |
| COC(=O)[C@H]1CC(C)(C)OO[C@@]1(C)OC (mixture of isomers) | > 30 | > 30 |  |  |
| CCCC[C@@]1(C)C[C@H](C(=O)OC)[C@](CCCC)(OC)OO1 (mixture of isomers) | 2.6 | 1.3 | 90 | 167 |
| CCCC[C@]1(OC)OOC(C)(C)C[C@@H]1C(=O)OC (mixture of isomers) | > 30 | > 30 |  |  |
| CCCC[C@@]1(C)C[C@H](C(=O)OC)[C@@](C)(OC)OO1 (mixture of isomers) | 17.7 | 6.4 |  |  |
| CC[C@@]1(OC)OOC(C)(C)C[C@@H]1C(=O)OC (mixture of isomers) | > 30 | > 30 |  |  |
